Data set [1] in a line: Therapeutic index, ratio of AD50 for mouse to MED for anxiolytic activity in mouse assessed as increase in time spent in open arm by elevated plus maze test. The class given is toxicity. As to conditions: read-out: TI. The procedure, abridged:
(§1)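 Mice were dosed orally. Anxiolytic activity was tested in the elevated plus maze and reported as minimum effective dose. Anticonvulsant activity was tested against pentylenetetrazole-induced seizures and reported as ED50. Therapeutic indices were given for the anxiolytic and anticonvulsant read-outs against a preliminary mouse safety measure.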

The target in data set [2] is T1, GABA-A receptor; alpha-1/beta-2/gamma-2 (Homo sapiens, UniProt P14867+P18507+P47870).
T1 sequence (P14867 whole entry): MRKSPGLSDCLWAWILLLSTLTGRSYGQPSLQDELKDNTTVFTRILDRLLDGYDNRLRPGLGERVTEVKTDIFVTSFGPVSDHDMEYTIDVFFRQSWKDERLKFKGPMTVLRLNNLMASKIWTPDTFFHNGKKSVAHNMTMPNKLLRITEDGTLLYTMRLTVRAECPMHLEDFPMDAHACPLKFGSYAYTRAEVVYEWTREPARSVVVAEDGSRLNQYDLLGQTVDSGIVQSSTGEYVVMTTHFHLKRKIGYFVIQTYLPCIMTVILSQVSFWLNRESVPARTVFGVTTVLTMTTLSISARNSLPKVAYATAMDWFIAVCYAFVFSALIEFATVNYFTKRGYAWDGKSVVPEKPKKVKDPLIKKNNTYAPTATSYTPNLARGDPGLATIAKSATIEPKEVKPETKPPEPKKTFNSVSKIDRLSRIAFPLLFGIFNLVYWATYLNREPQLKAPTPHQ
T1 sequence (P47870 whole entry): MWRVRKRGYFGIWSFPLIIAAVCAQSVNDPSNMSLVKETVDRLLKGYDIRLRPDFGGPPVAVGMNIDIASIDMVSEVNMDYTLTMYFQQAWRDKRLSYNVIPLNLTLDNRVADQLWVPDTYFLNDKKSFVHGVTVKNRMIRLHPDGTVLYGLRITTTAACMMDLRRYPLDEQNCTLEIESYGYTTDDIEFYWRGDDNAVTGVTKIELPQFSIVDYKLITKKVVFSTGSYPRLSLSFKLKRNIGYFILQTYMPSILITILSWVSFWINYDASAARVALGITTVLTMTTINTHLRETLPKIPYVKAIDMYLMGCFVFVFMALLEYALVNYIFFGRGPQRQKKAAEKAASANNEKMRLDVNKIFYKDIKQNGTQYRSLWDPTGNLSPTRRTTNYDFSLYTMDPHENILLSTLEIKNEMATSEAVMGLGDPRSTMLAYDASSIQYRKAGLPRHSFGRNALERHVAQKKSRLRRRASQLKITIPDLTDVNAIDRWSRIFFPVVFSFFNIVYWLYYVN
T1 sequence (P18507 whole entry): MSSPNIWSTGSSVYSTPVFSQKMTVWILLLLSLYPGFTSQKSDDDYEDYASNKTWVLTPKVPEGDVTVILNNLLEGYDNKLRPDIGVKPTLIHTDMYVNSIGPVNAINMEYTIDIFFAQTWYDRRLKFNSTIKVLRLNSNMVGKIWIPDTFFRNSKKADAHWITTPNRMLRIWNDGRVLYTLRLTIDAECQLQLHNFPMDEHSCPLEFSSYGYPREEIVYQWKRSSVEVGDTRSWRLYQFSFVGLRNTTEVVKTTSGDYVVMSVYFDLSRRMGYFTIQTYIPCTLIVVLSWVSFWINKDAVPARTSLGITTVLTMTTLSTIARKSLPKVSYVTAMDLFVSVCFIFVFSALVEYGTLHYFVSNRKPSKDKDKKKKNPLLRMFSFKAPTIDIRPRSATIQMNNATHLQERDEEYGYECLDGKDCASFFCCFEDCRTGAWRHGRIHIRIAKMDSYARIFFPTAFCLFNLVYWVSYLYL
The data set can be described thus: Positive allosteric modulation of human GABAA alpha1beta2gamma2 receptor expressed in Xenopus laevis oocytes by two-microelectrode voltage-clamp assay. The class given is cell-based, Oocyte. The procedure, abridged:
(§2)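 PAM activity measured as EC50 in Xenopus oocytes expressing α1β2γ2L or α2β1γ2L GABAA receptors.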

Data set [3] in a line: Solubility of the compound in 45% HPbetaCD. The format is physicochemical.
Data set [4] is filed under the species Mus musculus. The data set can be described thus: Anxiolytic activity in mouse assessed as increase in time spent in open arm by elevated plus maze test. The format is functional. To be noted: read-out: MED. The procedure, abridged:
as §1

The target in data set [5] is GABA-A receptor; anion channel (Homo sapiens) (UniProt P14867+P47870+P18507+P28472+P48169+Q99928+Q9UN88+P34903+O00591+O14764+Q8N1C3+P18505+P78334+P47869+P31644+Q16445). Nature of the data set: Potentiation of NAS mediated GABA (unknown origin) tonic effect assessed as fold potentiation. The class given is protein-complex assay. To be noted: filed as activator.
The species named for data set [6] is Mus musculus. The data set can be described thus: Anticonvulsant activity in 6-Hz induced seizure mouse model assessed as protection against 6-Hz induced seizure. The class given is functional. In short, it runs like this:
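Tonic currents recorded from voltage-clamped ([…]) dentate gyrus granule cells of wild-type female mice. Value is fold potentiation of the mean normalized tonic response to 1 µM GABA, from four to eight cells per steroid and concentration. Anticonvulsant ED50 determined in the mouse 6-Hz psychomotor seizure model.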

In data set [7] the target is T2, Gamma-aminobutyric acid receptor subunit alpha-2/beta-1/gamma-2 (Homo sapiens, UniProt P18505+P18507+P47869).
T2 sequence (P18507 whole entry): T1 sequence (P18507 whole entry)
T2 sequence (P18505 whole entry): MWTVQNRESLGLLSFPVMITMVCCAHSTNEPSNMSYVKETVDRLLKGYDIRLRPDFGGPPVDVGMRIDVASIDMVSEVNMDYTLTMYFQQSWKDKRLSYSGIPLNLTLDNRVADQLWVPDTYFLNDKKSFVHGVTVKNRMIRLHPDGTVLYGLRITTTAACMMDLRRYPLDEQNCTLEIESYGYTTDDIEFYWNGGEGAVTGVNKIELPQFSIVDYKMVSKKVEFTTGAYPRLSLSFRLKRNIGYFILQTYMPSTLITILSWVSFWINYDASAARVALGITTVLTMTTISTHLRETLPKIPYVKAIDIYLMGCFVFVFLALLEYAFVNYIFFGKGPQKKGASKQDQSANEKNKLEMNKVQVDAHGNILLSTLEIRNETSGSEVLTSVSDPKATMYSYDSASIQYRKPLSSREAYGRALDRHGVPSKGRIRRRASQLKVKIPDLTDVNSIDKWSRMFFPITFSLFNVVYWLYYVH
T2 sequence (P47869 whole entry): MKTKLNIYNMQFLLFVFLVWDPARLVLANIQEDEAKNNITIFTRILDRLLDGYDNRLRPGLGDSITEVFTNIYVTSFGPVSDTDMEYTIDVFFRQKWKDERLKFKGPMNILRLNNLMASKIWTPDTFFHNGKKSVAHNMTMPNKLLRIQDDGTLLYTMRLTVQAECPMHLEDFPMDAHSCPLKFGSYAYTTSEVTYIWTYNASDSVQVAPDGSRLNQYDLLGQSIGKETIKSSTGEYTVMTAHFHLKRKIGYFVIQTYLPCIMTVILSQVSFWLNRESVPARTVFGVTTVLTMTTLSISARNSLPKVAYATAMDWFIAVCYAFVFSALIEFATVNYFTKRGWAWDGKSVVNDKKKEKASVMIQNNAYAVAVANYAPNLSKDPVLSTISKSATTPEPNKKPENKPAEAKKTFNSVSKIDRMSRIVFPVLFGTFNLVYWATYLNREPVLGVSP
The data set can be described thus: Positive allosteric modulation of human GABAA alpha2beta1gamma2 receptor expressed in Xenopus laevis oocytes by two-microelectrode voltage-clamp assay. The class given is cell-based, Oocyte. In short, it runs like this:
as §2

Data set [8] deals with Mus musculus. Nature of the data set: Anticonvulsant activity in PTZ induced mouse administered orally. The format is functional. As to conditions: route po. The procedure, abridged: as §1
Data set [9] in a line: Therapeutic index, ratio of AD50 for mouse to ED50 for anticonvulsant activity in PTZ induced mouse administered orally. The class given is toxicity. As to conditions: in vivo, route po, read-out: TI. The procedure, abridged: as §1
Data set [10] in a line: Inhibition of NMDA current in Sprague-Dawley rat Cortical neuron. The format is functional, cell-based. To be noted: cortical neurone.
Another data set has as its system Rattus norvegicus. The data set can be described thus: Neuroprotective activity against transient middle cerebral artery occlusion induced cerebral infraction Sprague-Dawley rat model assessed as decrease in cerebral infraction volume at 12 mg/kg, ip and measured after 7 days by TTC staining based assay. The format is functional. More on the design: scale not given: the % may be the effect or the level left. To be noted: time 7 day.

The nature of data set [11]: Inhibition of NMDA induced calcium increase in Sprague-Dawley rat Cortical neuron. The class given is functional, cell-based, Cortical neurone.
The nature of data set [12]: Brain concentration in mouse at 10 mg/kg po measured after 30 mins. As to conditions: read-out: Ct. The class given is ADME, organism-based. The procedure, abridged:
(§3)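 Mice were given oral doses of 3, 10 or 30 mg/kg, with a vehicle group. Pentylenetetrazole was used to induce seizures. Percentages of animals with clonic seizure, tonic seizure and death were recorded. Plasma (ng/mL) and brain (ng/g) concentrations were measured in samples collected 30 min after administration.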

The nature of data set [13]: Plasma concentration in mouse at 10 mg/kg, po measured after 30 mins. The format is ADME, organism-based. The procedure, abridged: as §3
The subject of data set [14] is Mus musculus. The data set can be described thus: Anticonvulsant activity in PTZ induced mouse assessed as reduction in tonic seizure at 3 mg/kg,po (reference value: 80%). The class given is functional. More on the design: scale not given: the % may be the effect or the level left. The procedure, abridged:
as §3

A short description of data set [15]: Brain concentration in mouse at 3 mg/kg po measured after 30 mins. As to conditions: read-out: Ct. The class given is ADME, organism-based. The procedure, abridged:
as §3

Data set [16] deals with Mus musculus. The data set can be described thus: Anticonvulsant activity in PTZ induced mouse assessed as reduction in clonic seizure at 10 mg/kg,po (reference value: 100%). The class given is functional. Set-up: scale not given: the % may be the effect or the level left. In short, it runs like this: as §3
Data set [17] in a line: Brain concentration in mouse at 30 mg/kg po measured after 30 mins. The format is ADME, organism-based. As to conditions: read-out: Ct. In short, it runs like this:
as §3

The subject of data set [18] is Mus musculus. The data set can be described thus: Anticonvulsant activity in PTZ induced mouse assessed as reduction in clonic seizure at 3 mg/kg,po (reference value: 100%). The class given is functional. More on the design: scale not given: the % may be the effect or the level left. The procedure, abridged: as §3
A short description of data set [19]: Plasma concentration in mouse at 30 mg/kg, po measured after 30 mins. The format is ADME, organism-based. In short, it runs like this:
as §3

Data set [20] relates to Mus musculus. The data set can be described thus: Anticonvulsant activity in PTZ induced mouse assessed as animal death at 3 mg/kg,po (reference value: 80%). The class given is functional. In short, it runs like this: as §3
The nature of data set [21]: Plasma concentration in mouse at 3 mg/kg, po measured after 30 mins. The format is ADME, organism-based. In short, it runs like this: as §3
The nature of data set [22]: Oral availability in rat 3 mg/kg, po. To be noted: in vivo. The class given is ADME, organism-based. The procedure, abridged:
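Rat oral bioavailability from dosing at 3 mg/kg p.o. and 1 mg/kg i.v.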

This note sets out measurements from ChEMBL document CHEMBL5260830, “Breakthroughs in neuroactive steroid drug discovery” (Bioorg Med Chem Lett, 2018).

Converted amounts (≈) assume the structure as drawn. Some results are limits rather than exact numbers.

Usually EC50 stands for the midpoint of the concentration-response curve. Broadly, the solubility is the concentration that dissolves in the medium under given conditions. Broadly, the ED50 is the dose at which the effect has come halfway, by size or by number of responders. For the compound `CC(=O)[C@H]1CC[C@H]2[C@@H]3CC[C@H]4C[C@](C)(O)CC[C@]4(C)[C@H]3CC[C@]12C` [GANAXOLONE], the selectivity ratio in data set [1] was 3.3; in data set [9], 3. In addition, the EC50 in [2] was 200 nM; in data set [7], 100 nM. Further, the solubility in data set [3] is 20 mM (≈ 6.65 mg/mL). For the same compound, the minimal effective dose in the data set listed under Mus musculus [4] came to 20 mg/kg. The fold change (FC) in data set [5] is 3.47. Moreover, the ED50 was determined as 1.5 mg/kg in the data set filed under Mus musculus [6] and 23 mg/kg with Mus musculus [8].
As a reminder, the IC50 is the concentration that gives 50% inhibition. Regarding `C=C(C)CC[C@@H](C)[C@H]1CC[C@H]2[C@@H]3C[C@@H](O)[C@@]4(O)C[C@H](O)CC[C@]4(CO)[C@H]3CC[C@]12C`, the IC50 in data set [10] came to 10300 nM; in data set [11] (Rattus norvegicus, Sprague-Dawley, Cortical neurone), 7800 nM; in data set [11] (cortical neurone), 10300 nM. Besides, in the data set on Rattus norvegicus, the Activity turned out to be 30%.
As to `C[C@@]1(O)CC[C@H]2[C@H](CC[C@@H]3[C@@H]2CC[C@]2(C)[C@@H](C(=O)Cn4nccn4)CC[C@@H]32)C1`, the concentration at 0.5 h in data set [12] amounted to 773 ng/g; in data set [13] it was 703 ng/mL; in data set [15], 87 ng/g; in data set [17], 1960 ng/g; in data set [19] it was 1690 ng/mL; in data set [21], 87 ng/mL. The Activity in the data set on Mus musculus [14] was 40%; in the data set on Mus musculus [16], 20%; in the data set with Mus musculus [18], 90%; in the data set with Mus musculus [20] it was 30%.
The bioavailability is dose-corrected exposure relative to a reference, in per cent. `C[C@@]1(O)CC[C@@]2(C)[C@@H](CC[C@@H]3[C@@H]2CC[C@]2(C)[C@@H](c4cc(CO)on4)CC[C@@H]32)C1`: in data set [22], the bioavailability was 77%. Also, the selectivity ratio in [1] is at least 127; in data set [9], 6. Also, the figures for the EC50 in data set [2] and in [7] were 1200 nM and 200 nM, respectively. In addition, the concentration in solution in data set [3] (solubility) came to 52 mM (≈ 20.2 mg/mL). Moreover, in the data set listed under Mus musculus [4], the minimal effective dose is at most 0.3 mg/kg. In the data set on Mus musculus [8], the ED50 is 6 mg/kg.
